Experiment [1] concerns Staphylococcus aureus. Briefly: Antimicrobial activity against Staphylococcus aureus CB1882 harboring rpoB R484H mutant gene, L520 deficient gyrA gene and R236 duplicated parC gene by broth microdilution method. The experiment is classed as functional. The method in brief: (§1)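 CLSI broth microdilution MIC in MHII broth with 0.002% (vol/vol) polysorbate 80. Isolates came from daily stepwise broth passage at sub-MIC drug (MHII without polysorbate 80, 10^6 CFU/ml inoculum, 20–24 h shaking at 37°C), were purified drug-free, and were sequenced at target loci.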

In experiment [2] the test system is Staphylococcus aureus. Briefly: Antimicrobial activity against Staphylococcus aureus CB1884 harboring rpoB R484H mutant gene, L520 deficient gyrA gene, gyrA S84L mutant gene, R236 duplicated par C gene and parC H103Y mutant gene by agar dilution method. The experiment is classed as functional. The method in brief:
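CLSI agar dilution MIC on MHII base medium against stepwise-passage isolates; passage was in MHII broth without polysorbate 80, daily at 37°C.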
On the technique in general: In agar dilution, organisms are placed on agar that contains the substance at set levels.

Experiment [3] concerns Staphylococcus aureus. Nature of the experiment: Antimicrobial activity against Staphylococcus aureus CB1875 harboring gyrA […], parC R298K mutant genes and LNVIKEE461 inserted parC gene by broth microdilution method. The experiment is classed as functional. An outline of the steps:
as §1

Experiment [4] deals with Staphylococcus aureus. Briefly: Antimicrobial activity against Staphylococcus aureus CB1887 harboring rpoB R484H, L520 deficient gyrA, […], R236 duplicated parC and parC H103Y mutant genes selected after ABT-719 exposure for 20 days by agar dilution method. The experiment is classed as functional. To be noted: CB1887, 480 h.
For experiment [5], the system named is Staphylococcus aureus. Briefly: Antimicrobial activity against Staphylococcus aureus CB190 by broth microdilution method. The experiment is classed as functional. (In general: Dilution methods test growth across graded concentrations, often in twofold steps.)
The subject of experiment [6] is Staphylococcus aureus. Briefly: Antimicrobial activity against Staphylococcus aureus CB808 harboring quinolone-resistant parC S80F mutant gene by broth microdilution method. In kind it is functional. An outline of the steps:
(§2)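 CLSI broth microdilution MIC in cation-adjusted Mueller-Hinton (MHII) broth supplemented with 0.002% (vol/vol) polysorbate 80, included to limit compound loss to plastic surfaces.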

Experiment [7] deals with Staphylococcus aureus. Briefly: Inhibition of DNA synthesis in rifamycin-resistant Staphylococcus aureus CB370 harboring rpoB H481Y mutant gene assessed as decrease in [methyl-3H]thymidine incorporation at 0.5 ug/ml. The experiment is classed as functional, organism-based. The method in brief: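 Macromolecular synthesis time course in S. aureus, measuring incorporation of [methyl-3H]thymidine (DNA), [5,6-3H]uridine (RNA) or [2,3-3H]D-alanine (cell wall). At each time point, incorporation is expressed as percent of the DMSO-treated control culture. Incorporation at time zero is set to 100%.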
For orientation: Uptake of a labelled nucleoside into DNA is a usual measure of proliferation.

Experiment [8] has as its system Staphylococcus aureus. Nature of the experiment: Antimicrobial activity against rifampin-sensitive Staphylococcus aureus CB190 harboring rpoB H472 mutant gene by broth microdilution method. The experiment is classed as functional. An outline of the steps:
as §2

In experiment [9] the test system is Staphylococcus aureus. Nature of the experiment: Antimicrobial activity against Staphylococcus aureus CB1522 harboring by broth microdilution method. In kind it is functional.

≈ marks a conversion by molar mass, not a printed value. Calls of active or inactive are those of the source. A value given as a limit tells only on which side of the number the result lay.

As usually defined, the MIC is the smallest concentration in the dilution series that meets the test's criterion for growth inhibition. Regarding `CO[C@H]1/C=C/O[C@@]2(C)Oc3c(C)c(O)c4c(O)c(c(/C=N/N5CCC(N(C)C6([C@@H]7CCN(c8c(F)cn9c(=O)c(C(=O)O)cc(C%10CC%10)c9c8C)C7)CC6)CC5)c(O)c4c3C2=O)NC(=O)/C(C)=C\C=C\[C@H](C)[C@H](O)[C@@H](C)[C@@H](O)[C@@H](C)[C@H](OC(C)=O)[C@@H]1C`, the minimum inhibitory concentration (MIC) was 1 µg/mL (≈ 0.83 µM) against Staphylococcus aureus [1]; 4 µg/mL (≈ 3.32 µM) with Staphylococcus aureus [2]; 8 ng/mL (≈ 0.00664 µM) against Staphylococcus aureus [3]; > 8 µg/mL in the experiment on Staphylococcus aureus [4]; 0.015 µg/mL (≈ 0.0124 µM) with Staphylococcus aureus [5]; 0.015 µg/mL (≈ 0.0124 µM) in the experiment with Staphylococcus aureus [6]. Further, the MIC in the experiment on Staphylococcus aureus [8] was determined as 0.12 µg/mL (≈ 0.0996 µM); with Staphylococcus aureus [9] it was 0.25 µg/mL (≈ 0.207 µM). The outcome with Staphylococcus aureus [7] was Active.
